According to ChEMBL document CHEMBL3045973, “Synthesis and insecticidal activity of novel 4beta-halogenated benzoylamino podophyllotoxins against Pieris rapae Linnaeus” (2002):
Active and inactive are the calls of the source. The rule behind the calls is not given here.

Columns and labels:
[1] = tested on: Pieris rapae; experiment: Insecticidal activity against fifth-instar larvae of Pieris rapae fed on compound treated cabbage leaf assessed as paralysis at 250 ppm dipped for 3 secs measured after 48 hr relative to control; type: functional, organism-based
[2] = tested on: Pieris rapae; experiment: Insecticidal activity against fifth-instar larvae of Pieris rapae fed on compound treated cabbage leaf assessed as change in spontaneous movement at 250 ppm dipped for 3 secs measured after 24 hr relative to control; type: functional, organism-based
[3] = tested on: Pieris rapae; experiment: Insecticidal activity against fifth-instar larvae of Pieris rapae fed on compound treated cabbage leaf assessed as delay in metamorophosis at 250 ppm dipped for 3 secs relative to control; type: functional, organism-based
Summary of the method: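 Fifth-instar P. rapae larvae dosed by the leaf-dipping method at 250 ppm. Development time from larva to adulthood was compared with a control group.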

[4] = tested on: Pieris rapae; experiment: Insecticidal activity against fifth-instar larvae of Pieris rapae fed on compound treated cabbage leaf assessed as immobilization at 250 ppm dipped for 3 secs measured after 48 hr relative to control; type: functional, organism-based
[5] = tested on: Pieris rapae; experiment: Insecticidal activity against fifth-instar larvae of Pieris rapae fed on compound treated cabbage leaf assessed as mortality at 250 ppm dipped for 3 secs measured after 5 days (reference value: 0%); type: functional
[6] = tested on: Pieris rapae; experiment: Insecticidal activity against fifth-instar larvae of Pieris rapae fed on compound treated cabbage leaf assessed as inhibition of reproduction in pupated adultoids at 250 ppm dipped for 3 secs relative to control; type: functional, organism-based
[7] = tested on: Pieris rapae; experiment: Insecticidal activity against fifth-instar larvae of Pieris rapae fed on compound treated cabbage leaf assessed as mortality at 250 ppm dipped for 3 secs measured after 15 days (reference value: 10 1.22%); type: functional
[8] = tested on: Pieris rapae; experiment: Insecticidal activity against fifth-instar larvae of Pieris rapae fed on compound treated cabbage leaf assessed as loss of body fluid at 250 ppm dipped for 3 secs measured after 48 hr relative to control; type: functional, organism-based
[9] = tested on: Pieris rapae; experiment: Insecticidal activity against fifth-instar larvae of Pieris rapae fed on compound treated cabbage leaf assessed as mortality at 250 ppm dipped for 3 secs measured after 10 days (reference value: 6.67 1.56%); type: functional

| SMILES | Activity [1] | Activity [2] | Activity [3] | Activity [4] | mortality [5] | Activity [6] | mortality [7] | Activity [8] | mortality [9] |
| --- | --- | --- | --- | --- | --- | --- | --- | --- | --- |
| COc1cc([C@@H]2c3cc4c(cc3[C@@H](NC(=O)c3ccc(Cl)cc3)[C@H]3COC(=O)[C@H]23)OCO4)cc(OC)c1OC | Active | Active | Active | Active | 36.84% | Active | 94.95% | Active | 72.08% |
| COc1cc([C@@H]2c3cc4c(cc3[C@@H](NC(=O)c3ccc(I)cc3)[C@H]3COC(=O)[C@H]23)OCO4)cc(OC)c1OC | Active | Active | Active | Active | 20.73% | Active | 73.87% | Active | 48.28% |
| CCOP(=S)(OCC)Oc1ccc([N+](=O)[O-])cc1 [PARATHION] |  |  |  |  | 100% |  |  |  |  |
| COc1cc([C@@H]2c3cc4c(cc3[C@@H](NC(=O)c3ccccc3I)[C@H]3COC(=O)[C@H]23)OCO4)cc(OC)c1OC | Active | Active | Active | Active | 12.62% | Active | 69.69% | Active | 48.36% |
| COc1cc([C@@H]2c3cc4c(cc3[C@@H](NC(=O)c3cccc(F)c3)[C@H]3COC(=O)[C@H]23)OCO4)cc(OC)c1OC | Active | Active | Active | Active | 18.57% | Active | 86.7% | Active | 49.46% |
| COc1cc([C@@H]2c3cc4c(cc3[C@@H](N)[C@H]3COC(=O)[C@H]23)OCO4)cc(OC)c1OC [4BETA-NH2-PODOPHYLLOTOXIN] | Active | Active | Active | Active | 21.69% | Active | 49.48% | Active | 36.43% |
| COc1cc([C@@H]2c3cc4c(cc3[C@@H](NC(=O)c3ccccc3F)[C@H]3COC(=O)[C@H]23)OCO4)cc(OC)c1OC | Active | Active | Active | Active | 22.68% | Active | 68.42% | Active | 46.41% |
| COc1cc([C@@H]2c3cc4c(cc3[C@@H](NC(=O)c3ccccc3Cl)[C@H]3COC(=O)[C@H]23)OCO4)cc(OC)c1OC | Active | Active | Active | Active | 4.54% | Active | 65.56% | Active | 36.36% |
| COc1cc([C@@H]2c3cc4c(cc3[C@@H](NC(=O)c3cccc(I)c3)[C@H]3COC(=O)[C@H]23)OCO4)cc(OC)c1OC | Active | Active | Active | Active | 8.35% | Active | 69.69% | Active | 40.71% |
| COc1cc([C@@H]2c3cc4c(cc3[C@@H](NC(=O)c3ccc(Br)cc3)[C@H]3COC(=O)[C@H]23)OCO4)cc(OC)c1OC | Active | Active | Active | Active | 14.81% | Active | 85.97% | Active | 51.85% |
| COc1cc([C@@H]2c3cc4c(cc3[C@@H](NC(=O)c3cccc(Cl)c3)[C@H]3COC(=O)[C@H]23)OCO4)cc(OC)c1OC | Active | Active | Active | Active | 16.56% | Active | 94.73% | Active | 54.25% |
| COc1cc([C@@H]2c3cc4c(cc3[C@@H](NC(=O)c3ccc(F)cc3)[C@H]3COC(=O)[C@H]23)OCO4)cc(OC)c1OC | Active | Active | Active | Active | 11.11% | Active | 66.76% | Active | 44.74% |
| COc1cc([C@@H]2c3cc4c(cc3[C@@H](NC(=O)c3cccc(Br)c3)[C@H]3COC(=O)[C@H]23)OCO4)cc(OC)c1OC | Active | Active | Active | Active | 46.15% | Active | 85.42% | Active | 69.23% |
| COc1cc([C@@H]2c3cc4c(cc3[C@H](O)[C@H]3COC(=O)[C@H]23)OCO4)cc(OC)c1OC [PODOFILOX] | Active | Active | Active | Active | 34.02% | Active | 74.74% | Active | 53.36% |
| COc1cc([C@@H]2c3cc4c(cc3[C@@H](NC(=O)c3ccccc3Br)[C@H]3COC(=O)[C@H]23)OCO4)cc(OC)c1OC | Active | Active | Active | Active | 4.35% | Active | 74.74% | Active | 44.78% |
